According to article PMC5715471 (ACS chemical neuroscience, 2017):

Experiments:
[1] = target: T1, σ2R/Tmem97 (Rattus norvegicus, UniProt Q5U3Y7); experiment: Sigma 2 receptor competition binding with [3H]-ditolylguanidine; settings: σ2R from rat PC12 cells
T1 sequence (Q5U3Y7 1-176): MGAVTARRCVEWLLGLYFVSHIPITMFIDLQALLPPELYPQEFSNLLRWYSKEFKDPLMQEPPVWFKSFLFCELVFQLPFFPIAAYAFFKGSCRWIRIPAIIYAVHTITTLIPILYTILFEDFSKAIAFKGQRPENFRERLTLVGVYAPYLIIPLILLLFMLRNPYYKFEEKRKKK

[2] = tested on: mouse spared nerve injury (SNI) model; experiment: Mechanical sensitivity; format: in vivo
Summary of the method: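 Male C57Bl6/J SNI mice, hindpaw mechanical hypersensitivity confirmed 2 weeks post-surgery. Tail-vein IV injection in 100 μL sterile saline (DMSO stock diluted; vehicle DMSO-matched): test compound 10 mg/kg, gabapentin 100 mg/kg, or vehicle, n = 6 each. Blinded von Frey testing (modified up–down) at set time points. Mean ± SEM; two-way ANOVA with Bonferroni post hoc.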

[3] = target: 5HT1A (Homo sapiens, UniProt P08908); experiment: PDSP radioligand binding, 5HT1A; settings: 10 μM
[4] = target: 5HT1B (Homo sapiens, UniProt P28222); experiment: PDSP radioligand binding, 5HT1B; settings: 10 μM
[5] = target: 5HT1D (Homo sapiens, UniProt P28221); experiment: PDSP radioligand binding, 5HT1D; settings: 10 μM
[6] = target: 5HT2A (Homo sapiens, UniProt P28223); experiment: PDSP radioligand binding, 5HT2A; settings: 10 μM
[7] = target: 5HT2B (Homo sapiens, UniProt P41595); experiment: PDSP radioligand binding, 5HT2B; settings: 10 μM
[8] = target: 5HT6 (Homo sapiens, UniProt P50406); experiment: PDSP radioligand binding, 5HT6; settings: 10 μM
[9] = target: 5HT7 (Homo sapiens, UniProt P34969); experiment: PDSP radioligand binding, 5HT7; settings: 10 μM
[10] = target: A2B2 (Rattus norvegicus, UniProt P12389+P12390); experiment: PDSP radioligand binding, A2B2; settings: 10 μM
[11] = target: A2B4 (Rattus norvegicus, UniProt P12389+P12392); experiment: PDSP radioligand binding, A2B4; settings: 10 μM
[12] = target: A3B2 (Rattus norvegicus, UniProt P04757+P12390); experiment: PDSP radioligand binding, A3B2; settings: 10 μM
[13] = target: A3B4 (Rattus norvegicus, UniProt P04757+P12392); experiment: PDSP radioligand binding, A3B4; settings: 10 μM
[14] = target: T2, A4B2 (Rattus norvegicus, UniProt P09483+P12390); experiment: PDSP radioligand binding, A4B2; settings: 10 μM
[15] = target: T2, A4B2; experiment: PDSP radioligand binding, A4B2 sourced from rodent brain; settings: 10 μM
[16] = target: A4B4 (Rattus norvegicus, UniProt P09483+P12392); experiment: PDSP radioligand binding, A4B4; settings: 10 μM
[17] = tested on: A7; experiment: PDSP radioligand binding, A7; settings: 10 μM
[18] = target: A7 (Rattus norvegicus, UniProt Q05941); experiment: PDSP radioligand binding, A7 sourced from rodent brain; settings: 10 μM
[19] = target: Alpha1b (Homo sapiens, UniProt P35368); experiment: PDSP radioligand binding, Alpha1b; settings: 10 μM
[20] = target: Alpha1d (Homo sapiens, UniProt P25100); experiment: PDSP radioligand binding, Alpha1d; settings: 10 μM
[21] = target: Alpha2b (Homo sapiens, UniProt P18089); experiment: PDSP radioligand binding, Alpha2b; settings: 10 μM
[22] = tested on: Alpha1c; experiment: PDSP radioligand binding, Alpha1c; settings: 10 μM
[23] = target: AMPA; experiment: PDSP radioligand binding, AMPA
[24] = target: Beta1 (Homo sapiens, UniProt P08588); experiment: PDSP radioligand binding, Beta1; settings: 10 μM
[25] = target: Beta2 (Homo sapiens, UniProt P07550); experiment: PDSP radioligand binding, Beta2; settings: 10 μM
[26] = target: Beta3 (Homo sapiens, UniProt P13945); experiment: PDSP radioligand binding, Beta3; settings: 10 μM
[27] = tested on: BZP rat brain; experiment: PDSP radioligand binding, BZP rat brain; settings: 10 μM
[28] = target: D1 (Homo sapiens, UniProt P21728); experiment: PDSP radioligand binding, D1; settings: 10 μM
[29] = target: D4 (Homo sapiens, UniProt P21917); experiment: PDSP radioligand binding, D4; settings: 10 μM
[30] = target: D5 (Homo sapiens, UniProt P21918); experiment: PDSP radioligand binding, D5; settings: 10 μM
[31] = tested on: GabaA; experiment: PDSP radioligand binding, GabaA; settings: 10 μM
[32] = target: H3 (Homo sapiens, UniProt Q9Y5N1); experiment: PDSP radioligand binding, H3; settings: 10 μM
[33] = target: KOR (Homo sapiens, UniProt P41145); experiment: PDSP radioligand binding, KOR
[34] = target: M2 (Homo sapiens, UniProt P08172); experiment: PDSP radioligand binding, M2; settings: 10 μM
[35] = target: M4 (Homo sapiens, UniProt P08173); experiment: PDSP radioligand binding, M4; settings: 10 μM
[36] = target: M5 (Homo sapiens, UniProt P08912); experiment: PDSP radioligand binding, M5; settings: 10 μM
[37] = target: MOR (Homo sapiens, UniProt P35372); experiment: PDSP radioligand binding, MOR; settings: 10 μM
[38] = target: NET (Homo sapiens, UniProt P23975); experiment: PDSP radioligand binding, NET
[39] = target: NMDA; experiment: PDSP radioligand binding, NMDA
[40] = target: PBR (Rattus norvegicus, UniProt P16257); experiment: PDSP radioligand binding, PBR; settings: 10 μM
[41] = target: SERT (Homo sapiens, UniProt P31645); experiment: PDSP radioligand binding, SERT; settings: 10 μM
[42] = target: V1B (Homo sapiens, UniProt P47901); experiment: PDSP radioligand binding, V1B

T2 sequence (P09483 31-630): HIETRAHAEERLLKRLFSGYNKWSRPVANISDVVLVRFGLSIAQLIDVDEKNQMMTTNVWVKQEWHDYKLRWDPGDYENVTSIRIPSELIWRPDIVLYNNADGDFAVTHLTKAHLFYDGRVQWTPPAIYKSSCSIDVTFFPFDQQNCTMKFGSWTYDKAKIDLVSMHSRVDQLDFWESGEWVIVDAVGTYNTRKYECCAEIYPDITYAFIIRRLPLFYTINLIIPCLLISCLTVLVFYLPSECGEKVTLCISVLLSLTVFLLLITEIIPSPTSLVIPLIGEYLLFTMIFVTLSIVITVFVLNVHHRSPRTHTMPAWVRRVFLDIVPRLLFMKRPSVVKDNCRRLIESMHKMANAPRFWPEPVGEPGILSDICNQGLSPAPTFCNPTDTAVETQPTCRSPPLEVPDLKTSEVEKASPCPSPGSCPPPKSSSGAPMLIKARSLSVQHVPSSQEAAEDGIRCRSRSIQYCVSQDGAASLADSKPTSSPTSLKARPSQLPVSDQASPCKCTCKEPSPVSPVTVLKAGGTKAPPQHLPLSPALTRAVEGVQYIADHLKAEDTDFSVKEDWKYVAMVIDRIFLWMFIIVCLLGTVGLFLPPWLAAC
T2 sequence (P12390 25-500): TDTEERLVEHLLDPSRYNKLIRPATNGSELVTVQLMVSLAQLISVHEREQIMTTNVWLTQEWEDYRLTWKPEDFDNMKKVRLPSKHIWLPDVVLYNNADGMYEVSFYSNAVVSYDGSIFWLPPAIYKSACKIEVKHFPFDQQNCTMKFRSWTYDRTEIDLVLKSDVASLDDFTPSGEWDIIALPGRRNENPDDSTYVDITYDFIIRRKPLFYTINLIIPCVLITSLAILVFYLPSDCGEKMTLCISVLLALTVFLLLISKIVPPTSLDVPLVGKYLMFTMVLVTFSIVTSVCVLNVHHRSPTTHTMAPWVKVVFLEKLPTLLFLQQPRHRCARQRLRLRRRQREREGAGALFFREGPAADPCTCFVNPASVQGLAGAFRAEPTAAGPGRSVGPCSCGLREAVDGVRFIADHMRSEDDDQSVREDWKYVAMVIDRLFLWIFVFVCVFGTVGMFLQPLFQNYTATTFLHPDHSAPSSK
D4, sequence (P21917 whole entry): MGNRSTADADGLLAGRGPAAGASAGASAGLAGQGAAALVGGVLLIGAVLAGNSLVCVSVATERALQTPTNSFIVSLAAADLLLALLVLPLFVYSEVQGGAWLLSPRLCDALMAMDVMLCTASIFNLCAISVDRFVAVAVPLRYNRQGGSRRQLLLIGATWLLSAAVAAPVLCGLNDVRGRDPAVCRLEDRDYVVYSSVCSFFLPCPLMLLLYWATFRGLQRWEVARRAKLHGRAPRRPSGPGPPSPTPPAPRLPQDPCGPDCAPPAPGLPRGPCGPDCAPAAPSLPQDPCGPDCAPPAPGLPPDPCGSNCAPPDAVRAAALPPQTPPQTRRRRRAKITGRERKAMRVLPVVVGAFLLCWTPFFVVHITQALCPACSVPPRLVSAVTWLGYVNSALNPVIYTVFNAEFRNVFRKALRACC
5HT1D, sequence (P28221 whole entry): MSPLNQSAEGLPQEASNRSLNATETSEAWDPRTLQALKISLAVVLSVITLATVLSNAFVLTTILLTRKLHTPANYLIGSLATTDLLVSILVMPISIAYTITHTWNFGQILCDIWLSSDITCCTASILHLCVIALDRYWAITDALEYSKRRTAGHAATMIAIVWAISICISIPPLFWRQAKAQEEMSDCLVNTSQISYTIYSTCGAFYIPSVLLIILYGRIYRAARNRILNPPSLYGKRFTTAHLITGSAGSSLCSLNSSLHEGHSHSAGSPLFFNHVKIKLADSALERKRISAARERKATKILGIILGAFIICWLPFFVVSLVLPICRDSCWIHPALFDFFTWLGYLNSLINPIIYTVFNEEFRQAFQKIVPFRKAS
Beta3, sequence (P13945 whole entry): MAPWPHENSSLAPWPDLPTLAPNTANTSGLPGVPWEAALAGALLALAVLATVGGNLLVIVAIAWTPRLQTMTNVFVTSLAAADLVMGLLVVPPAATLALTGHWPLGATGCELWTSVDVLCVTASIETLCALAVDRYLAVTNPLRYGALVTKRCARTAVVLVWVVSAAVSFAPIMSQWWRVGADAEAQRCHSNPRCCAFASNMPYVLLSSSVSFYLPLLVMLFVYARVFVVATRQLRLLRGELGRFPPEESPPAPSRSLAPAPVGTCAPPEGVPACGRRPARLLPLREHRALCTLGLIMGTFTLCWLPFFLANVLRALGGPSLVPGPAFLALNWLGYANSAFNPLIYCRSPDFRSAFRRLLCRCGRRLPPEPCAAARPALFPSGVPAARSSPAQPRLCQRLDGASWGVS
5HT1A, sequence (P08908 whole entry): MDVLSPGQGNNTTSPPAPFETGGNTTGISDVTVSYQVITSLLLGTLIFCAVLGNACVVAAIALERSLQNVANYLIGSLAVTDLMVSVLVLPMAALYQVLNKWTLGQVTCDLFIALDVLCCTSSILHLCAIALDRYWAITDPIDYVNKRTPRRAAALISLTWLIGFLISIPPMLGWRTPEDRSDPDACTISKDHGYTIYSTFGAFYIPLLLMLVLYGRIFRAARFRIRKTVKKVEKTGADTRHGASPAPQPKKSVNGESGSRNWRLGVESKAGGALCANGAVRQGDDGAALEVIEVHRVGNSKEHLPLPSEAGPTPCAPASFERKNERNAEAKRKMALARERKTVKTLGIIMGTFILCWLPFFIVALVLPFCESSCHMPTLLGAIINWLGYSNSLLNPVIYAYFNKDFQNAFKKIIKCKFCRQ
D5, sequence (P21918 whole entry): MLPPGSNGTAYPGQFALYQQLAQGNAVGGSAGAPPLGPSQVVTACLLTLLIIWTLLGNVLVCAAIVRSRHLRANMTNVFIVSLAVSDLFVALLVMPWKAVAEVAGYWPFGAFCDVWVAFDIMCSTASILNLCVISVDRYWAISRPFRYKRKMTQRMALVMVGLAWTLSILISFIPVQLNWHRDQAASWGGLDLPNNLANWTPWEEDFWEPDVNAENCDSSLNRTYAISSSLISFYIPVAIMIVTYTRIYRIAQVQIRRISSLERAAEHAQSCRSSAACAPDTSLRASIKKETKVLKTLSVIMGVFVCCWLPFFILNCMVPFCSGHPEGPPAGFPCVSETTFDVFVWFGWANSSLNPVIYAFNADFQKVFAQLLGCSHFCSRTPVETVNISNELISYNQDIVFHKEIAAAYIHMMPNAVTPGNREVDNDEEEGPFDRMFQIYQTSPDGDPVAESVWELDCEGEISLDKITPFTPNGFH
A2B4, sequence (P12389 28-511): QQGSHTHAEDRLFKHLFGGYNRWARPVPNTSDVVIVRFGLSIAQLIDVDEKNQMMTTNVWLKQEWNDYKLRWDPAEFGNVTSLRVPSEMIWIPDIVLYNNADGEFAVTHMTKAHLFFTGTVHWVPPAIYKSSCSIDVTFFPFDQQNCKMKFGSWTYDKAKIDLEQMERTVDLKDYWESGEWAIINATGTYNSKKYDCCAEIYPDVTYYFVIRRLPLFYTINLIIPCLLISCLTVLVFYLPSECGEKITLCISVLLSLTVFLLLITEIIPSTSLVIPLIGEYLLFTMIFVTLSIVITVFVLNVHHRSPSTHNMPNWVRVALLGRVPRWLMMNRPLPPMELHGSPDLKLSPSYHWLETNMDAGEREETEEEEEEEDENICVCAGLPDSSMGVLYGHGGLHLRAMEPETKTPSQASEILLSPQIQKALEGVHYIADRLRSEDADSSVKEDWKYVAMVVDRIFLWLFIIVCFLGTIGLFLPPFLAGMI
A2B4, sequence (P12392 21-495): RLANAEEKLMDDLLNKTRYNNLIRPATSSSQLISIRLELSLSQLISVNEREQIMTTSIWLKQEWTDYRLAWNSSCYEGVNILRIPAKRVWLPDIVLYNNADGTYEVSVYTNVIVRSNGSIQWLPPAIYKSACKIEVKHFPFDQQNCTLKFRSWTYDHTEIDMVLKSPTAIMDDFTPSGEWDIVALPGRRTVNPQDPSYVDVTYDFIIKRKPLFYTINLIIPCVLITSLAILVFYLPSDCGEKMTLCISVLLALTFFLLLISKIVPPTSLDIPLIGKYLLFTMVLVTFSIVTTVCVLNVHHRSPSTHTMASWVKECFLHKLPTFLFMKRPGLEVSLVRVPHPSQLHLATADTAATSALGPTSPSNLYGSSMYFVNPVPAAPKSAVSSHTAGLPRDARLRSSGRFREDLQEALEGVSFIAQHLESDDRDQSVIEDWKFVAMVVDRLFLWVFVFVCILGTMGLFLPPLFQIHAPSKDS
A2B2, sequence (P12389 28-511): as the sequence (P12389 28-511) above
A2B2, sequence (P12390 25-500): as the sequence (P12390 25-500) above
Alpha1b, sequence (P35368 whole entry): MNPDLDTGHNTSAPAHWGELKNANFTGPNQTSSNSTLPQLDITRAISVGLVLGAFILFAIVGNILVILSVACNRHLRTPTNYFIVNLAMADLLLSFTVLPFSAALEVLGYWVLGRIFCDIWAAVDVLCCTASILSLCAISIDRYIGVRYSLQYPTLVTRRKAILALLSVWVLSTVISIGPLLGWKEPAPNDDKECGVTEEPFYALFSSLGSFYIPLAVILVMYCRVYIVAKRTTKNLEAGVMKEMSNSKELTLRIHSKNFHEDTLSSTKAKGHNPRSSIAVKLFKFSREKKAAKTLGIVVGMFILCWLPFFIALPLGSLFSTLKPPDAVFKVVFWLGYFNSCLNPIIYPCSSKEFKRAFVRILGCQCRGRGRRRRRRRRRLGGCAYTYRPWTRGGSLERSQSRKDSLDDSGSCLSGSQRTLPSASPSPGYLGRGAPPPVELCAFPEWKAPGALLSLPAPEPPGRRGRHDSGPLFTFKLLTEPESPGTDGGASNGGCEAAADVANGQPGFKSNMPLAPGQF
PBR, sequence (P16257 whole entry): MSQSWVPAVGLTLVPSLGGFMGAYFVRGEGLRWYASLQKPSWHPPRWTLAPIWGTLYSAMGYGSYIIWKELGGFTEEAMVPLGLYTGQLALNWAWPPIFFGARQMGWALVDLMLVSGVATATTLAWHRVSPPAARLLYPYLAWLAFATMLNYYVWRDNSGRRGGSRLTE

Q: For `OCCCN1CCCC2CC1c1cc(-c3ccc(C(F)(F)F)cc3)ccc12` (racemic) [UKH-1114, (±)-9-(4-(Trifluoromethyl)phenyl)-3,4,5,6-tetrahydro-1,6-methanobenzo[c]azocin-2(1H)-yl)propan-1-ol], which “affinity at σ2R/Tmem97 (in words)” value [1] is on record?
A: The value was “high affinity”.

Q: What about the “effect on SNI-induced mechanical hypersensitivity” value ([2]; IV 10 mg/kg) of the same molecule?
A: Its value is “complete reversal of mechanical hypersensitivity”.

Q: And the “duration of relief of mechanical hypersensitivity” value ([2]; systemic 10 mg/kg)?
A: Its value is 48 h.

Q: And the “peak magnitude of effect compared with gabapentin” value ([2]; systemic 10 mg/kg vs gabapentin 100 mg/kg)?
A: The value was “equivalent to 100 mg/kg gabapentin”.

Q: What about the “inhibition of radioligand binding (Ki column, footnote a)” value (“inhibition of radioligand binding” below) [3] of the same molecule?
A: The value was “^a (<50% inhibition of radioligand binding at 10 μM)”.

Q: And the “inhibition of radioligand binding” value [4]?
A: The value was “^a (<50% inhibition of radioligand binding at 10 μM)”.

Q: What about the “inhibition of radioligand binding” value [5] of the same molecule?
A: The value was “^a (<50% inhibition of radioligand binding at 10 μM)”.

Q: And the “inhibition of radioligand binding” value [6]?
A: Its value is “^a (<50% inhibition of radioligand binding at 10 μM)”.

Q: What about the “inhibition of radioligand binding” value [7] of the same molecule?
A: Its value is “^a (<50% inhibition of radioligand binding at 10 μM)”.

Q: What about the “inhibition of radioligand binding” value [8] of the same molecule?
A: The value was “^a (<50% inhibition of radioligand binding at 10 μM)”.

Q: And the “inhibition of radioligand binding” value [9]?
A: Its value is “^a (<50% inhibition of radioligand binding at 10 μM)”.

Q: What about the “inhibition of radioligand binding” value [10] of the same molecule?
A: Its value is “^a (<50% inhibition of radioligand binding at 10 μM)”.

Q: And the “inhibition of radioligand binding” value [11]?
A: Its value is “^a (<50% inhibition of radioligand binding at 10 μM)”.

Q: And the “inhibition of radioligand binding” value [12]?
A: The value was “^a (<50% inhibition of radioligand binding at 10 μM)”.

Q: What about the “inhibition of radioligand binding” value [13] of the same molecule?
A: The value was “^a (<50% inhibition of radioligand binding at 10 μM)”.

Q: What about the “inhibition of radioligand binding” value [14] of the same molecule?
A: The value was “^a (<50% inhibition of radioligand binding at 10 μM)”.

Q: And the “inhibition of radioligand binding” value [15]?
A: Its value is “^a (<50% inhibition of radioligand binding at 10 μM)”.

Q: And the “inhibition of radioligand binding” value [16]?
A: The value was “^a (<50% inhibition of radioligand binding at 10 μM)”.

Q: And the “inhibition of radioligand binding” value [17]?
A: Its value is “^a (<50% inhibition of radioligand binding at 10 μM)”.

Q: What about the “inhibition of radioligand binding” value [18] of the same molecule?
A: Its value is “^a (<50% inhibition of radioligand binding at 10 μM)”.

Q: What about the “inhibition of radioligand binding” value [19] of the same molecule?
A: Its value is “^a (<50% inhibition of radioligand binding at 10 μM)”.

Q: And the “inhibition of radioligand binding” value [20]?
A: Its value is “^a (<50% inhibition of radioligand binding at 10 μM)”.

Q: And the “inhibition of radioligand binding” value [21]?
A: Its value is “^a (<50% inhibition of radioligand binding at 10 μM)”.

Q: What about the “inhibition of radioligand binding” value [22] of the same molecule?
A: The value was “^a (<50% inhibition of radioligand binding at 10 μM)”.

Q: And the Ki [23]?
A: Its Ki is > 10 µM.

Q: What about the “inhibition of radioligand binding” value [24] of the same molecule?
A: Its value is “^a (<50% inhibition of radioligand binding at 10 μM)”.

Q: And the “inhibition of radioligand binding” value [25]?
A: Its value is “^a (<50% inhibition of radioligand binding at 10 μM)”.

Q: And the “inhibition of radioligand binding” value [26]?
A: The value was “^a (<50% inhibition of radioligand binding at 10 μM)”.

Q: And the “inhibition of radioligand binding” value [27]?
A: Its value is “^a (<50% inhibition of radioligand binding at 10 μM)”.

Q: What about the “inhibition of radioligand binding” value [28] of the same molecule?
A: The value was “^a (<50% inhibition of radioligand binding at 10 μM)”.

Q: And the “inhibition of radioligand binding” value [29]?
A: The value was “^a (<50% inhibition of radioligand binding at 10 μM)”.

Q: And the “inhibition of radioligand binding” value [30]?
A: The value was “^a (<50% inhibition of radioligand binding at 10 μM)”.

Q: What about the “inhibition of radioligand binding” value [31] of the same molecule?
A: The value was “^a (<50% inhibition of radioligand binding at 10 μM)”.

Q: What about the “inhibition of radioligand binding” value [32] of the same molecule?
A: The value was “^a (<50% inhibition of radioligand binding at 10 μM)”.

Q: And the Ki [33]?
A: The Ki was 1.38 µM.

Q: What about the “inhibition of radioligand binding” value [34] of the same molecule?
A: Its value is “^a (<50% inhibition of radioligand binding at 10 μM)”.

Q: What about the “inhibition of radioligand binding” value [35] of the same molecule?
A: The value was “^a (<50% inhibition of radioligand binding at 10 μM)”.

Q: And the “inhibition of radioligand binding” value [36]?
A: Its value is “^a (<50% inhibition of radioligand binding at 10 μM)”.

Q: And the “inhibition of radioligand binding” value [37]?
A: The value was “^a (<50% inhibition of radioligand binding at 10 μM)”.

Q: What about the Ki [38] of the same molecule?
A: The Ki was 1.05 µM.

Q: What about the Ki [39] of the same molecule?
A: The Ki was 6.72 µM.

Q: And the “inhibition of radioligand binding” value [40]?
A: The value was “^a (<50% inhibition of radioligand binding at 10 μM)”.

Q: And the “inhibition of radioligand binding” value [41]?
A: The value was “^a (<50% inhibition of radioligand binding at 10 μM)”.

Q: What about the Ki [42] of the same molecule?
A: The Ki was > 10 µM.
